≈ marks a conversion by molar mass, not a printed value.
Legend:
Streptococcus pneumoniae [1] = experiment: Antibacterial activity against dye-resistant Streptococcus pneumoniae by standardized agar doubling dilution method in presence of 20 ug/ml reserpine efflux pump inhibitor; format: functional
Procedure, shortened: (§1)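 MIC by agar doubling dilution following BSAC guidelines. Strains grown in brain heart infusion broth 24 h at 37°C in 5% CO2. Where an efflux pump inhibitor applies, MIC redetermined with reserpine at 20 μg/ml or sodium orthovanadate at 50 μM. Synergy taken as a fall in MIC of ≥2 dilutions with inhibitor present. Dye resistance defined relative to R6 (both dyes ≥2 dilutions higher).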

Streptococcus pneumoniae [2] = experiment: Antibacterial activity against Streptococcus pneumoniae M309 overexpressing patA, patB and inactivated patB with single mutation by standardized agar doubling dilution method in presence of 20 ug/ml reserpine efflux pump inhibitor; format: functional
Procedure, shortened: (§2)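 MICs determined by BSAC standardized agar doubling dilution. Strains were grown in brain heart infusion broth for 24 h at 37°C in 5% CO2. Inhibitor arms had reserpine at 20 μg/ml or sodium orthovanadate at 50 μM in the agar. Mutants were made by transforming magellan2 insertion amplimers into clinical isolates and selecting on spectinomycin 100 mg/liter, with a no-DNA spontaneous-mutation control.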

Streptococcus pneumoniae [3] = experiment: Antibacterial activity against Streptococcus pneumoniae M314 overexpressing patA, patB and inactivated patA with single mutation by standardized agar doubling dilution method in presence of 50 uM sodium orthovanadate efflux pump inhibitor; format: functional; procedure, shortened: as §2
Streptococcus pneumoniae [4] = experiment: Antibacterial activity against Streptococcus pneumoniae M55B overexpressing patA, patB and inactivated patB with single mutation by standardized agar doubling dilution method in presence of 50 uM sodium orthovanadate efflux pump inhibitor; format: functional
Procedure, shortened: (§3)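 MICs were determined by BSAC agar doubling dilution in the presence of sodium orthovanadate at 50 μM. Cultures were grown in BHI broth for 24 h at 37°C in 5% CO2, with R6 as control. Synergy was defined as an MIC reduction of ≥2 dilutions with the inhibitor present.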

Streptococcus pneumoniae [5] = experiment: Antibacterial activity against fluoroquinolone-resistant Streptococcus pneumoniae M97 FQ-R overexpressing patA, patB by standardized agar doubling dilution method in presence of 20 ug/ml reserpine efflux pump inhibitor; format: functional
Procedure, shortened: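 MIC by agar doubling dilution per BSAC guidelines; strains pregrown in brain heart infusion broth 24 h, 37°C, 5% CO2. MICs measured alone and with efflux pump inhibitors reserpine (20 μg/ml) or sodium orthovanadate (50 μM); synergy defined as ≥2-dilution MIC reduction in presence of inhibitor.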

Streptococcus pneumoniae [6] = experiment: Antibacterial activity against Streptococcus pneumoniae M46A overexpressing patA, patB and inactivated patA with single mutation by standardized agar doubling dilution method; format: functional
Procedure, shortened: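 MICs were determined by agar doubling dilution following BSAC guidelines, with no efflux inhibitor. Strains were grown in brain heart infusion broth for 24 h at 37°C in 5% CO2. Species identity was confirmed by Gram stain, optochin sensitivity and capsule test. Control strain R6 was tested alongside.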

Streptococcus pneumoniae [7] = experiment: Antibacterial activity against Streptococcus pneumoniae M319 overexpressing patA, patB and inactivated patB with single mutation by standardized agar doubling dilution method in presence of 50 uM sodium orthovanadate efflux pump inhibitor; format: functional; procedure, shortened: as §3
Streptococcus pneumoniae [8] = experiment: Antibacterial activity against Streptococcus pneumoniae M314 overexpressing patA, patB and inactivated patA with single mutation by standardized agar doubling dilution method in presence of 20 ug/ml reserpine efflux pump inhibitor; format: functional; procedure, shortened: as §2
Streptococcus pneumoniae [9] = experiment: Antibacterial activity against Streptococcus pneumoniae M304 overexpressing patA, patB and inactivated patA with single mutation by standardized agar doubling dilution method in presence of 50 uM sodium orthovanadate efflux pump inhibitor; format: functional; procedure, shortened: as §2
Streptococcus pneumoniae [10] = experiment: Antibacterial activity against fluoroquinolone-resistant Streptococcus pneumoniae M98 FQ-R overexpressing patA, patB by standardized agar doubling dilution method; format: functional
Procedure, shortened: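 Clinical S. pneumoniae isolates grown in BHI broth 24 h at 37°C in 5% CO2. MICs by agar doubling dilution per BSAC guidelines, alone or with efflux inhibitor reserpine (20 μg/ml) or sodium orthovanadate (50 μM). Synergy defined as ≥2-dilution MIC reduction in presence of inhibitor.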

Streptococcus pneumoniae [11] = experiment: Antibacterial activity against Streptococcus pneumoniae M314 overexpressing patA, patB and inactivated patA with single mutation by standardized agar doubling dilution method; format: functional; procedure, shortened: as §2
Streptococcus pneumoniae [12] = experiment: Antibacterial activity against fluoroquinolone-resistant Streptococcus pneumoniae by standardized agar doubling dilution method; format: functional; procedure, shortened: as §1
Streptococcus pneumoniae [13] = experiment: Antibacterial activity against wild-type Streptococcus pneumoniae R6 by standardized agar doubling dilution method in presence of 20 ug/ml reserpine efflux pump inhibitor
Streptococcus pneumoniae [14] = experiment: Antibacterial activity against fluoroquinolone, dye-resistant Streptococcus pneumoniae M86 overexpressing patA, patB by standardized agar doubling dilution method in presence of 50 uM sodium orthovanadate efflux pump inhibitor; format: functional; procedure, shortened: as §1
Streptococcus pneumoniae [15] = experiment: Antibacterial activity against dye-resistant Streptococcus pneumoniae M55 DR overexpressing patA, patB by standardized agar doubling dilution method in presence of 20 ug/ml reserpine efflux pump inhibitor; format: functional; procedure, shortened: as §1
Streptococcus pneumoniae [16] = experiment: Antibacterial activity against dye-resistant Streptococcus pneumoniae M55 DR overexpressing patA, patB by standardized agar doubling dilution method in presence of 50 uM sodium orthovanadate efflux pump inhibitor; format: functional; procedure, shortened: as §1
Streptococcus pneumoniae [17] = experiment: Antibacterial activity against wild type Streptococcus pneumoniae M3 NCTC 7466 type 2 by standardized agar doubling dilution method in presence of 20 ug/ml reserpine efflux pump inhibitor; format: functional; procedure, shortened: as §1
Streptococcus pneumoniae [18] = experiment: Antibacterial activity against dye-resistant Streptococcus pneumoniae M46 DR overexpressing patA, patB by standardized agar doubling dilution method in presence of 20 ug/ml reserpine efflux pump inhibitor; format: functional
Procedure, shortened: (§4)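 MICs were determined by BSAC agar doubling dilution in the presence of reserpine at 20 μg/ml. Strains were grown in BHI broth for 24 h at 37°C in 5% CO2, with R6 as control. Synergy was defined as an MIC drop of ≥2 dilutions with the inhibitor.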

Streptococcus pneumoniae [19] = experiment: Antibacterial activity against fluoroquinolone, dye-resistant Streptococcus pneumoniae M296 overexpressing patA, patB by standardized agar doubling dilution method in presence of 20 ug/ml reserpine efflux pump inhibitor; format: functional; procedure, shortened: as §1
Streptococcus pneumoniae [20] = experiment: Antibacterial activity against Streptococcus pneumoniae M86B overexpressing patA, patB and inactivated patB with single mutation by standardized agar doubling dilution method in presence of 50 uM sodium orthovanadate efflux pump inhibitor; format: functional; procedure, shortened: as §3
Streptococcus pneumoniae [21] = experiment: Antibacterial activity against Streptococcus pneumoniae M86B overexpressing patA, patB and inactivated patB with single mutation by standardized agar doubling dilution method in presence of 20 ug/ml reserpine efflux pump inhibitor; format: functional; procedure, shortened: as §4
Streptococcus pneumoniae [22] = experiment: Antibacterial activity against Streptococcus pneumoniae M86A overexpressing patA, patB and inactivated patA with single mutation by standardized agar doubling dilution method in presence of 20 ug/ml reserpine efflux pump inhibitor; format: functional; procedure, shortened: as §4
Streptococcus pneumoniae [23] = experiment: Antibacterial activity against wild type Streptococcus pneumoniae M4 NCTC 7465 type 1 by standardized agar doubling dilution method in presence of 20 ug/ml reserpine efflux pump inhibitor; format: functional; procedure, shortened: as §1
Streptococcus pneumoniae [24] = experiment: Antibacterial activity against Streptococcus pneumoniae M86A overexpressing patA, patB and inactivated patA with single mutation by standardized agar doubling dilution method in presence of 50 uM sodium orthovanadate efflux pump inhibitor; format: functional; procedure, shortened: as §3
Streptococcus pneumoniae [25] = experiment: Antibacterial activity against wild-type Streptococcus pneumoniae R6 by standardized agar doubling dilution method
Streptococcus pneumoniae [26] = experiment: Antibacterial activity against fluoroquinolone, dye-resistant Streptococcus pneumoniae M86 overexpressing patA, patB by standardized agar doubling dilution method in presence of 20 ug/ml reserpine efflux pump inhibitor; format: functional; procedure, shortened: as §1
Streptococcus pneumoniae [27] = experiment: Antibacterial activity against wild type Streptococcus pneumoniae R6 by standardized agar doubling dilution method; format: functional; procedure, shortened: as §1

O=C(O)c1cn(C2CC2)c2cc(N3CCNCC3)c(F)cc2c1=O [CIPROFLOXACIN]
MIC90 (Streptococcus pneumoniae [1]): 0.5 mg/L | MIC (Streptococcus pneumoniae [2]): 1 mg/L | MIC (Streptococcus pneumoniae [3]): 8 mg/L | MIC (Streptococcus pneumoniae [4]): 2 mg/L | MIC (Streptococcus pneumoniae [5]): 4 mg/L | MIC (Streptococcus pneumoniae [6]): 0.12 mg/L (≈ 0.362 µM) | MIC (Streptococcus pneumoniae [7]): 16 mg/L | MIC (Streptococcus pneumoniae [8]): 8 mg/L | MIC (Streptococcus pneumoniae [9]): 2 mg/L | MIC (Streptococcus pneumoniae [10]): 32 mg/L (≈ 96.6 µM) | MIC (Streptococcus pneumoniae [11]): 8 mg/L (≈ 24.1 µM) | MIC90 (Streptococcus pneumoniae [12]): 8 mg/L (≈ 24.1 µM)

CC[n+]1c(-c2ccccc2)c2cc(N)ccc2c2ccc(N)cc21.[Br-] [HOMIDIUM BROMIDE]
MIC (Streptococcus pneumoniae [1]): 0.5 mg/L | MIC90 (Streptococcus pneumoniae [1]): 0.5 mg/L | MIC (Streptococcus pneumoniae [2]): 0.5 mg/L | MIC (Streptococcus pneumoniae [13]): 0.25 mg/L | MIC (Streptococcus pneumoniae [14]): 0.5 mg/L | MIC (Streptococcus pneumoniae [3]): 0.5 mg/L | MIC (Streptococcus pneumoniae [4]): 0.5 mg/L | MIC (Streptococcus pneumoniae [5]): 0.5 mg/L | MIC (Streptococcus pneumoniae [15]): 0.5 mg/L | MIC (Streptococcus pneumoniae [16]): 1 mg/L | MIC (Streptococcus pneumoniae [17]): 0.5 mg/L | MIC (Streptococcus pneumoniae [18]): 0.5 mg/L | MIC (Streptococcus pneumoniae [6]): 0.5 mg/L | MIC (Streptococcus pneumoniae [19]): 0.5 mg/L | MIC (Streptococcus pneumoniae [20]): 0.5 mg/L | MIC (Streptococcus pneumoniae [21]): 0.5 mg/L | MIC (Streptococcus pneumoniae [22]): 0.5 mg/L | MIC (Streptococcus pneumoniae [7]): 0.5 mg/L | MIC (Streptococcus pneumoniae [23]): 0.3 mg/L | MIC (Streptococcus pneumoniae [24]): 0.5 mg/L | MIC (Streptococcus pneumoniae [25]): 1 mg/L | MIC (Streptococcus pneumoniae [8]): 0.5 mg/L | MIC (Streptococcus pneumoniae [9]): 0.25 mg/L | MIC (Streptococcus pneumoniae [10]): 4 mg/L | MIC (Streptococcus pneumoniae [11]): 0.5 mg/L | MIC90 (Streptococcus pneumoniae [12]): 2 mg/L | MIC (Streptococcus pneumoniae [26]): 0.5 mg/L | MIC (Streptococcus pneumoniae [27]): 1 mg/L
